Assay results: ChEMBL document CHEMBL4819107, “Substituted N-(4-amino-2-chlorophenyl)-5-chloro-2-hydroxybenzamide analogues potently inhibit respiratory syncytial virus (RSV) replication and RSV infection-associated inflammatory responses” (Bioorg Med Chem, 2021)
Activity calls are given as the source filed them. The calls are words filed in the database; no cut-off is given here.

Legend:
A549 [1] = experiment: Antiinflammatory activity against in human A549 cells assessed as reduction in RSV-induced NF-kappaB mRNA expression at 10 uM incubated for 4 hrs by qRT-PCR analysis; assay type: functional, cell-based
A549 [2] = experiment: Antiinflammatory activity against in human A549 cells transfected with PRDIII-I-Luc and IRF-3-Luc assessed as reduction in RSV-induced IRF3 activation at 10 uM incubated for 15 hrs by luciferase reporter gene assay; assay type: functional, cell-based
Procedure, shortened: (§1)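 A549 cells transfected in triplicate with luciferase plasmids, either NF-κB-Luc or IRF-3-site reporters. At 20 h post-transfection, infected with RSV (MOI 1). Virus removed at 2 h, then 10 μM compound added for 15 h. Cells then harvested and lysed for luciferase activity.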

A549 [3] = experiment: Antiinflammatory activity against in human A549 cells transfected with NF-kappaB-Luc assessed as reduction in RSV-induced NF-kappaB activation at 10 uM incubated for 15 hrs by luciferase reporter gene assay; assay type: functional, cell-based; procedure, shortened: as §1
A549 [4] = experiment: Antiinflammatory activity against in human A549 cells assessed as reduction in RSV-induced IRF3 mRNA expression at 10 uM incubated for 4 hrs by qRT-PCR analysis; assay type: functional, cell-based
[5] = system: Respiratory syncytial virus; experiment: Antiviral activity against RSV infected in human A549 cells assessed as reduction in viral titer at 10 uM incubated for 15 hrs by immunostaining analysis; assay type: functional
Procedure, shortened: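 RSV long strain (propagated in HEp-2, sucrose-gradient purified) infected A549 cells at MOI 1 for 2 h. Inoculum removed, then compound at 10 μM for 15 h. Progeny virus titred by immunostaining in HEp-2 cells with biotin-conjugated goat anti-RSV antibody. Log reduction = log10 mean titer of vehicle-treated cells minus log10 mean titer with compound.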

A549 [6] = experiment: Cytotoxicity against human A549 cells assessed as reduction in cell viability incubated for 15 hrs by trypan blue assay; settings: a549, 15 h
SAEC [7] = experiment: Antiinflammatory activity against in human SAEC cells assessed as reduction in RSV-induced MIP-1beta production at 10 uM incubated for 4 hrs by immunoassay; assay type: functional, cell-based
Procedure, shortened: (§2)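 Primary small airway epithelial cells infected with RSV long strain at MOI 5. Virus removed at 2 h, then 10 μM compound added. Supernatant collected 4 h post-treatment. Cytokines/chemokines quantified with a multiplex human profiling bead kit (Bio-Plex).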

[8] = system: Respiratory syncytial virus; experiment: Antiviral activity against RSV infected in human A549 cells assessed as reduction in viral genome copies at 10 uM measured after 15 hrs by RT-qPCR analysis
[9] = system: Respiratory syncytial virus; experiment: Antiviral activity against RSV infected in human A549 cells assessed as reduction in viral RNA at 10 uM measured upto 24 hrs by qRT-PCR analysis; assay type: functional, organism-based; settings: time hrs <=24
Procedure, shortened: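 A549 cells infected with RSV (MOI 1), then given 10 μM compound. RSV genome copies in cells quantified by RT-qPCR at 6, 15 and 24 h post-treatment. A fusion inhibitor served as a reference control.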

SAEC [10] = experiment: Antiinflammatory activity against in human SAEC cells assessed as reduction in RSV-induced TNF-alpha production at 10 uM incubated for 4 hrs by immunoassay; assay type: functional, cell-based; procedure, shortened: as §2
SAEC [11] = experiment: Antiinflammatory activity against in human SAEC cells assessed as reduction in RSV-induced IL-6 production at 10 uM incubated for 4 hrs by immunoassay; assay type: functional, cell-based; procedure, shortened: as §2

SMILES	log(activity) [5]	CC50 (A549 [6]) [µM]	also measured
CC(C)Nc1ccc(NC(=O)c2cc(Cl)ccc2O)c(Cl)c1	1.88	82.7	inhibition (A549 [1]): Active; inhibition (A549 [2]): Active; inhibition (A549 [3]): Active; inhibition (A549 [4]): Active
O=C(Nc1ccc(NCc2ccc(F)cc2)cc1Cl)c1cc(Cl)ccc1O	1.54		
CCCCCCC(C)Nc1ccc(NC(=O)c2cc(Cl)ccc2O)c(Cl)c1 (centres undefined)	1.16	18.6	
CC(C)(C)OC(=O)N1CCC(CNc2ccc(NC(=O)c3cc(Cl)ccc3O)c(Cl)c2)CC1	1.53		
O=C(Nc1ccc(NCC2CCNCC2)cc1Cl)c1cc(Cl)ccc1O	-0.07		
O=C(Nc1ccc(N2CCCC2)cc1Cl)c1cc(Cl)ccc1O	1.51		
CCCNc1ccc(NC(=O)c2cc(Cl)ccc2O)c(Cl)c1	1.82	69.7	inhibition (A549 [1]): Active; inhibition (A549 [2]): Active; inhibition (A549 [3]): Active; inhibition (SAEC [7]): Active; inhibition (A549 [4]): Active
CS(=O)(=O)CCCn1c(Cn2c(=O)n(CC(F)(F)F)c3ccncc32)cc2cc(Cl)ccc21			inhibition [8]: inactive; inhibition [9]: Active
CC(=O)Nc1ccc(NC(=O)c2cc(Cl)ccc2O)c(Cl)c1	0.09		
O=C(Nc1ccc(NC2CCCC2)cc1Cl)c1cc(Cl)ccc1O	1.44		
CCCC(C)(C)Nc1ccc(NC(=O)c2cc(Cl)ccc2O)c(Cl)c1	1.81	23.7	
Nc1ccc(NC(=O)c2cc(Cl)ccc2O)c(Cl)c1	-0.01		
O=C(Nc1ccc(NCc2ccccc2)cc1Cl)c1cc(Cl)ccc1O	1.53	81.3	
O=C(Nc1ccc(N2CCOCC2)cc1Cl)c1cc(Cl)ccc1O	1.74	89.9	inhibition (A549 [1]): Active; inhibition (A549 [2]): Active; inhibition (A549 [3]): Active; inhibition (A549 [4]): Active
CCCN(CCC)c1ccc(NC(=O)c2cc(Cl)ccc2O)c(Cl)c1	1.91	323	inhibition (A549 [1]): Active; inhibition (A549 [2]): Active; inhibition (A549 [3]): Active; inhibition (A549 [4]): Active; inhibition (SAEC [10]): Active
O=C(Nc1ccc(NCc2cccnc2)cc1Cl)c1cc(Cl)ccc1O	0.54		inhibition (A549 [1]): inactive; inhibition (A549 [2]): inactive; inhibition (SAEC [11]): inactive; inhibition (A549 [3]): inactive; inhibition (SAEC [7]): inactive; inhibition (A549 [4]): inactive; inhibition (SAEC [10]): inactive
O=C(Nc1ccc(NCCCO)cc1Cl)c1cc(Cl)ccc1O	-0.16		
O=C(Nc1ccc(NCc2cc(C(F)(F)F)cc(C(F)(F)F)c2)cc1Cl)c1cc(Cl)ccc1O	2.59	22.9	
O=C(Nc1ccc(NCC2CCCC2)cc1Cl)c1cc(Cl)ccc1O	1.42	141	
